# In ChEMBL document CHEMBL1133591, “Potent derivatives of glucagon-like peptide-1 with pharmacokinetic properties suitable for once daily administration” (J Med Chem, 2000):
# Numbered stars: 1 amine (or outer) side, 2 acyl side, 3 side chain; on linkers, the order of the positions; unused ones are H or OH. Square brackets hold non-standard residues; d marks the D form. Side chains are listed from the residue outwards. Peptide text beside a SMILES is read from it. * marks the point of attachment. ξ: configuration not given here. ξγGlu = O=C(O)C(CCC(=O)[*:2])N[*:1]; Palmitoyl = CCCCCCCCCCCCCCCC(=O)*; X1 = CCCCCCCCCC(CCCCC(=O)*)C(=O)O; ξK = NCCCCC(N)C(=O)O
# What was measured:
# [1] = molecular target: Glucagon-like peptide 1 receptor (Homo sapiens, UniProt P43220); assay: Potency measured using recombinant human GLP-1 receptor expressed in Baby Hamster Kidney (BHK)cells; format: cell-based
# [2] = Plasma half life was determined in pigs; format: ADME, organism-based, Sus scrofa; details: pig
# Summary of the method: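 Landrace × Duroc × Yorkshire pigs, 25–50 kg, two per compound; single sc dose, 0.5 nmol/kg for analogues, 15 nmol/kg for GLP-1. Jugular catheter blood at 0–72 h, extra early samples for GLP-1; EDTA/aprotinin/bacitracin-stabilized plasma. Unextracted plasma assayed by N-terminal-specific GLP-1 radioimmunoassay against spiked pig-plasma calibrators; half-life calculated per pig, reported as mean ± SD.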
# Sequence of Glucagon-like peptide 1 receptor (P43220 whole entry): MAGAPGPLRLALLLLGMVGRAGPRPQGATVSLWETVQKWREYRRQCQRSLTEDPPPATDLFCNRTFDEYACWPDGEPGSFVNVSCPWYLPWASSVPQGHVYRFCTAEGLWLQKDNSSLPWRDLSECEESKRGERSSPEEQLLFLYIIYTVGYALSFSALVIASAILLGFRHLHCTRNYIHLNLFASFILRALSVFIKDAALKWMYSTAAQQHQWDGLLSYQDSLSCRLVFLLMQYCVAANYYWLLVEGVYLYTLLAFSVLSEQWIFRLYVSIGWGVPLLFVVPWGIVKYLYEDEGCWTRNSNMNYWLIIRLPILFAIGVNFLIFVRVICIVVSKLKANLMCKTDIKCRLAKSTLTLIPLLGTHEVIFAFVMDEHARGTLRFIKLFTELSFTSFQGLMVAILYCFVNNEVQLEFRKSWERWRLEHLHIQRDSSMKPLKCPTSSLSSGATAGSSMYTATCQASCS
EC50 [1],half-life [2],SMILES
0.00789 nM,13 h,CCCCCCCCCC(CCCCC(=O)NCCCC[C@H](NC(=O)CNC(=O)[C@H](CCCN=C(N)N)NC(=O)[C@@H](NC(=O)[C@H](CC(C)C)NC(=O)[C@H](Cc1c[nH]c2ccccc12)NC(=O)[C@H](C)NC(=O)[C@@H](NC(=O)[C@H](Cc1ccccc1)NC(=O)[C@H](CCC(=O)O)NC(=O)[C@H](CCCN=C(N)N)NC(=O)[C@H](C)NC(=O)[C@H](C)NC(=O)[C@H](CCC(N)=O)NC(=O)CNC(=O)[C@H](CCC(=O)O)NC(=O)[C@H](CC(C)C)NC(=O)[C@H](Cc1ccc(O)cc1)NC(=O)[C@H](CO)NC(=O)[C@H](CO)NC(=O)[C@@H](NC(=O)[C@H](CC(=O)O)NC(=O)[C@H](CO)NC(=O)[C@@H](NC(=O)[C@H](Cc1ccccc1)NC(=O)[C@@H](NC(=O)CNC(=O)[C@H](CCC(=O)O)NC(=O)[C@H](C)NC(=O)[C@@H](N)Cc1c[nH]cn1)[C@@H](C)O)[C@@H](C)O)C(C)C)[C@@H](C)CC)C(C)C)C(=O)NCC(=O)O)C(=O)O (stereo partly drawn) (H-HAEGTFTSDVSSYLEGQAAREFIAWLVRGK(X1)G-OH)
0.0364 nM,12 h,CCCCCCCCCCCCCCCC(=O)NC(CCC(=O)NCCCC[C@H](NC(=O)CNC(=O)[C@H](CCCN=C(N)N)NC(=O)[C@@H](NC(=O)[C@H](CC(C)C)NC(=O)[C@H](Cc1c[nH]c2ccccc12)NC(=O)[C@H](C)NC(=O)[C@@H](NC(=O)[C@H](Cc1ccccc1)NC(=O)[C@H](CCC(=O)O)NC(=O)[C@H](CCCN=C(N)N)NC(=O)[C@H](C)NC(=O)[C@H](C)NC(=O)[C@H](CCC(N)=O)NC(=O)CNC(=O)[C@H](CCC(=O)O)NC(=O)[C@H](CC(C)C)NC(=O)[C@H](Cc1ccc(O)cc1)NC(=O)[C@H](CO)NC(=O)[C@H](CO)NC(=O)[C@@H](NC(=O)[C@H](CC(=O)O)NC(=O)[C@H](CO)NC(=O)[C@@H](NC(=O)[C@H](Cc1ccccc1)NC(=O)[C@@H](NC(=O)CNC(=O)[C@H](CCC(=O)O)NC(=O)[C@H](C)NC(=O)[C@@H](N)Cc1c[nH]cn1)[C@@H](C)O)[C@@H](C)O)C(C)C)[C@@H](C)CC)C(C)C)C(=O)NCC(=O)O)C(=O)O (stereo partly drawn) (H-HAEGTFTSDVSSYLEGQAAREFIAWLVRGK([ξγGlu-Palmitoyl])G-OH)
0.121 nM,13 h,CCCCCCCCCCCCCCCC(=O)NC(CCC(=O)NCCCC[C@H](NC(=O)[C@@H](NC(=O)[C@H](CC(C)C)NC(=O)[C@H](Cc1c[nH]c2ccccc12)NC(=O)[C@H](C)NC(=O)[C@@H](NC(=O)[C@H](Cc1ccccc1)NC(=O)[C@H](CCC(=O)O)NC(=O)[C@H](CCCN=C(N)N)NC(=O)[C@H](C)NC(=O)[C@H](C)NC(=O)[C@H](CCC(N)=O)NC(=O)CNC(=O)[C@H](CCC(=O)O)NC(=O)[C@H](CC(C)C)NC(=O)[C@H](Cc1ccc(O)cc1)NC(=O)[C@H](CO)NC(=O)[C@H](CO)NC(=O)[C@@H](NC(=O)[C@H](CC(=O)O)NC(=O)[C@H](CO)NC(=O)[C@@H](NC(=O)[C@H](Cc1ccccc1)NC(=O)[C@@H](NC(=O)CNC(=O)[C@H](CCC(=O)O)NC(=O)[C@H](C)NC(=O)[C@@H](N)Cc1c[nH]cn1)[C@@H](C)O)[C@@H](C)O)C(C)C)[C@@H](C)CC)C(C)C)C(=O)NCC(=O)N[C@@H](CCCCN=C(N)N)C(=O)NCC(=O)O)C(=O)O (stereo partly drawn)
0.135 nM,11 h,CCCCCCCCCCCCCCCC(=O)NC(CCC(=O)NCCCCC(NC(=O)[C@H](CCC(=O)O)NC(=O)[C@H](CCCN=C(N)N)NC(=O)CNC(=O)[C@H](CCCN=C(N)N)NC(=O)[C@@H](NC(=O)[C@H](CC(C)C)NC(=O)[C@H](Cc1c[nH]c2ccccc12)NC(=O)[C@H](C)NC(=O)[C@@H](NC(=O)[C@H](Cc1ccccc1)NC(=O)[C@H](CCC(=O)O)NC(=O)[C@H](CCCN=C(N)N)NC(=O)[C@H](C)NC(=O)[C@H](C)NC(=O)[C@H](CCC(N)=O)NC(=O)CNC(=O)[C@H](CCC(=O)O)NC(=O)[C@H](CC(C)C)NC(=O)[C@H](Cc1ccc(O)cc1)NC(=O)[C@H](CO)NC(=O)[C@H](CO)NC(=O)[C@@H](NC(=O)[C@H](CC(=O)O)NC(=O)[C@H](CO)NC(=O)[C@@H](NC(=O)[C@H](Cc1ccccc1)NC(=O)[C@@H](NC(=O)CNC(=O)[C@H](CCC(=O)O)NC(=O)CNC(=O)[C@@H](N)Cc1c[nH]cn1)[C@@H](C)O)[C@@H](C)O)C(C)C)[C@@H](C)CC)C(C)C)C(=O)O)C(=O)O (stereo partly drawn) (H-HGEGTFTSDVSSYLEGQAAREFIAWLVRGRE[ξK]([ξγGlu-Palmitoyl])-OH)
